Compound activity deposited in PubChem by The Scripps Research Institute Molecular Screening Center.
Only some compounds are listed: those with a hit (about 3.1% of all), similar ones and a draw of the others.
GalR3 antagonist – blocks the human galanin receptor 3 | HEK293 GalR3-CNG cAMP membrane potential fluorescence; galR3 body fused to GalR1 C-terminus | AID 651719 | O60755 | inhibition, % at 3 µM | 360,000 tested, 0.44% active;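 active = inhibition above the screen-wide average plus 3 SD, cut at about 13% in these data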;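 note: forskolin and galanin both at EC90 stimulate the cells; cAMP rise reported by CNG channel membrane potential dye signal; 0% = forskolin plus galanin with DMSO and 100% = forskolin alone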
Target sequence (O60755 1-299 limits assumed): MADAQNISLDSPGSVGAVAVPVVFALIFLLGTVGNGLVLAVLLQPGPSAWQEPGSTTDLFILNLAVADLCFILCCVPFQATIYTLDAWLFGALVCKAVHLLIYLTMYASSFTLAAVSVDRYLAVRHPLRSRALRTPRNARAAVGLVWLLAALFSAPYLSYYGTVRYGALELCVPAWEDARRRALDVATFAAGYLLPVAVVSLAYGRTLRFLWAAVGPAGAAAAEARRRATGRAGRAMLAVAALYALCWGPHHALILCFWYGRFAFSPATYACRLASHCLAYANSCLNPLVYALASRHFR
OX1R antag-1 – antagonists of human orexin 1 receptor (OX1R); O43613; OX1R-expressing cells, FRET antagonist read-out; inhibition, % at 6.6 µM; 330,000 tested, 1.8% active; in the data active = inhibition mostly above about 38%, no sharp cut-off; inactive = mostly below about 40%;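 note: 0% = agonist challenge alone and 100% = reference antagonist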
GPR7 antagonist – antagonists of human GPR7 (neuropeptides B/W receptor 1). 290,000 tested, 1.1% active. inhibition, % at 4.4 µM. GPR7-expressing cells, fluorescence antagonist assay; in the data active = inhibition above about 16%, passing the limit was not always enough;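 note: cells stimulated with the agonist NPW; 0% = agonist with vehicle and 100% = vehicle without agonist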
Target sequence (P48145 whole entry, looked up): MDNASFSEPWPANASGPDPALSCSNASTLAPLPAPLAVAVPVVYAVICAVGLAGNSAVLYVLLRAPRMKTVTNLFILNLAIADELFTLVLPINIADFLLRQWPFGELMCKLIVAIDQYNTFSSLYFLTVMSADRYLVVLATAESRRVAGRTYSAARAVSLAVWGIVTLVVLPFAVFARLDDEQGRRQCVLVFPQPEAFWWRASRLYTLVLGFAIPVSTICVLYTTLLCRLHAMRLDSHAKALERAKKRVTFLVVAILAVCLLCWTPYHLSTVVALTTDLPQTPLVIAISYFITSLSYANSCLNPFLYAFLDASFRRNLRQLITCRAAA
CHO parental Ca – counter-screen: ATP calcium response change in parental CHO cells. parental CHO-K1, ATP-induced calcium, Fluo-8 fluorescence. inhibition, % at 5.6 µM. 330,000 tested, 0.63% active. AID 463079;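 active = inhibition above that plate's mean sample inhibition plus 3 SD, cut at about 26% in these data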;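 note: 0% = ATP-challenged DMSO wells and 100% = DMSO wells without ATP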
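material = parental CHO cells | also added = ATP as calcium-mobilizing challenge | dosing = single point at 5.6 µM | detection = intracellular calcium via Fluo-8 no-wash fluorescent dye | read-out = % inhibition | benchmarks = low control ATP plus DMSO, high control DMSO only | repeats = one well per compound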
OX1R antag-2 – blocks the human orexin 1 receptor; inhibition, % at 5 µM; CHO/OX1R cells, Fluo-8 calcium fluorescence, orexin A; O43613; 330,000 tested, 0.43% active;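 active = inhibition above its plate's threshold, mean inhibition of all tested compounds on the plate plus 3 SD, cut at about 37% in these data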;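 note: 0% = orexin A challenge wells and 100% = SB-334867-A antagonist wells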
The depositor's hits bear a star; . = no result shown.

SMILES | GalR3 antagonist | OX1R antag-1 | GPR7 antagonist | CHO parental Ca | OX1R antag-2
COc1ccc(CCNC(=O)COc2ncnc3cc([N+](=O)[O-])ccc23)cc1 | -3 | 53* | -2 | -4 | -25
O=C(/C=C/[C@H]1O[C@@H](n2ccc(=O)[nH]c2=O)[C@H](O)[C@@H]1O)NCc1cccc2ccccc12 | -1 | . | . | . | .
COc1ccc(C#Cc2cccc(-c3nc(C(=O)N4CCN(C)CC4)cc4c3[C@H](CCO)N(S(=O)C(C)(C)C)C4)c2)cc1OC (some centres undefined) | -3 | . | . | . | .
CC(=O)c1ccc(Nc2nc(CN)cs2)cc1 | 4 | . | . | . | .
Cc1cc(NC(=O)OC(C)(C)C)c(-n2nnnc2C(C(=O)c2ccccc2)N2CCOCC2)cc1C (centres undefined) | -7 | . | . | . | .
CCOc1cc(CN2CCc3c([nH]c4ccccc34)C2)ccc1OC | -14 | . | -15 | . | .
CCOC(=O)CN1C(=O)S/C(=C/C=C/c2ccc(N(C)C)cc2)C1=O | -8 | 18 | 11 | 32* | 55*
CN(C)S(=O)(=O)c1ccc(/C(O)=C2/C(=O)C(=O)N(CCCN3CCOCC3)C2c2ccncc2)cc1 (centres undefined) | -4 | 73* | . | 8 | -3
CC(C)C[C@@H](CN1CCC[C@H]1CN1C(=O)C(=O)NC[C@@H]1Cc1ccccc1)N1C[C@H](Cc2ccccc2)N(CC2CCCCC2)C(=O)C1=O | -4 | . | . | . | .
O=C(O)/C=C\c1cn(-c2ccccc2)nc1-c1cc2ccccc2o1 | -7 | 76* | -5 | 10 | 15
O=C(N[C@H](C(=O)N1CCC[C@H]1C(=O)NCCc1ccccc1Cl)c1ccccc1)c1ccco1 | -6 | . | . | . | .
O=C1NCN(c2ccccc2)C12CCN(CCCC(c1ccc(F)cc1)c1ccc(F)cc1)CC2 | . | 16 | -4 | 25 | 40*
CSc1nc2c(c(-c3ccc(O)cc3)c1C#N)CCC2 | -4 | 38 | -25 | 48* | 9
CN1CCCCC(NC(=O)c2cccc(C(F)(F)F)c2)C1=O (centres undefined) | -3 | . | . | . | .
COc1ccc2c(c1)[C@@]1(OCCC=C[C@H]1C)C(=O)N2Cc1ccccc1C(F)(F)F | -9 | . | . | . | .
Nc1nnc(Sc2ncccc2[N+](=O)[O-])s1 | -3 | 39* | -1 | -10 | -14
Cc1ccc(S(=O)(=O)N2CCN(c3ccnc4cc(Cl)ccc34)CC2)cc1C | -2 | 55 | -15 | 37* | 25
COc1cccc(Cn2nnc(C(=O)Nc3cc(Cl)ccc3OC)c2N)c1 | -2 | 42* | 5 | 30* | 13
O=C(NCc1cccnc1)/C(=C/c1ccc(-c2ccc(Cl)cc2)o1)S(=O)(=O)c1ccccc1 | -5 | 31 | 27* | -4 | -16
Cc1[nH][nH]c(=O)c1N=Nc1ccc(S(N)(=O)=O)cc1 | 4 | 41* | . | -8 | 0
Cc1ccc(Sc2cnn(-c3ccccc3)c(=O)c2Cl)cc1 | -5 | 26 | -12 | 38* | -19
CCCCCCCCC(=O)NC(NC(=S)N1CCOCC1)C(Cl)(Cl)Cl (centres undefined) | -8 | 11 | 19* | -12 | 20
C[C@H]1Cn2cnc(C(=O)N3CCN(c4ccccc4)CC3)c2C(=O)N1 | -4 | . | . | . | .
CC(=O)N1CC2(CC(c3ccccc3F)=NO2)CN1c1ccc(Cl)cc1 (centres undefined) | -7 | . | . | . | .
CC1(C(=O)Nc2ccc3c(c2)OCCO3)CN(S(C)(=O)=O)CC(=O)N1CCc1c[nH]c2ccccc12 (centres undefined) | -4 | . | . | . | .
SMILES | GalR3 antagonist | OX1R antag-1 | GPR7 antagonist | CHO parental Ca | OX1R antag-2
CC1=Nc2ccccc2/C1=C/c1nc(-c2ccc(C)s2)oc1O | -7 | 16 | 14 | 43* | 68*
O=C(c1cc(N2C(=O)C3C4CCC(C4)C3C2=O)ccc1Cl)N1CCN(c2ccc(F)cc2)CC1 (centres undefined) | 7 | 15 | 3 | -12 | -2
Cc1nc(NCCc2ccccc2)c2oc3ccccc3c2n1 | -9 | 37* | -5 | 46* | 19
CCN(C(=O)COC(=O)C(C)(C)Oc1ccc(Cl)cc1)c1c(N)n(Cc2ccccc2)c(=O)[nH]c1=O | -3 | . | . | . | .
O=C(Nc1ccncc1)Nc1cccc(C(F)(F)F)c1 | -1 | 5 | -12 | 12 | 4
FC(F)Sc1ccc(NC(=S)NC(c2ccccc2)c2ccccc2)cc1 | -10 | 41* | 2 | 39* | 23
CC(NC(=O)C(NC(=O)OCc1ccccc1)C(C)O)C(=O)OCc1ccccc1 (centres undefined) | -7 | . | . | . | .
O=C(Cn1c(C(=O)N2CCN(C3CCCCC3)CC2)cc2sccc21)c1ccccc1 | -5 | 11 | 20* | -21 | -30
C[C@H]1CN(S(=O)(=O)C(C)(C)C)[C@@H](CCO)/C1=C\CCO | -2 | . | . | . | .
CCCC[n+]1c2ccccc2cc2ccccc21 | -8 | 48* | 34 | -15 | -12
COc1ccc([C@@H]2CC=C(C(=O)O)[C@H](c3ccc(C)cc3)N2S(=O)(=O)c2ccccc2C)cc1 | -7 | 50* | . | -11 | 2
COc1ccccc1-c1noc(CCC(=O)Nc2cccnc2)n1 | -7 | . | . | . | .
Cc1ccc(NN2C(=O)C=C(c3ccc(Cl)cc3)C2=O)cc1 | 1 | 39 | 3 | 68* | 73*
CCCCN(C)C(=O)CCCc1c[nH]c2ccccc12 | -2 | 9 | 19* | 0 | -10
COc1ccc(Cl)cc1C(=O)N(Cc1nc(-c2cccc(C)c2)no1)C(C)C | -2 | 29 | -17 | 47* | -23
CCCN(S(=O)(=O)c1ccccc1F)S(=O)(=O)c1ccccc1Br | -7 | 68* | -14 | -10 | 14
COc1ccc(C(=O)C[C@@H]2OC[C@H](Cc3ccccc3)N2S(=O)(=O)c2ccc(C)cc2)cc1OC | -6 | . | . | . | .
Cc1cc2c(nc1C)CCCN2S(=O)(=O)c1c(C)noc1C | -6 | . | . | . | .
C=CC[C@H]1CC(C)=C[C@H](CC=C)N1C(=O)c1cc(COc2ccccc2SC)on1 | -2 | 40 | -14 | 44* | -18
CCOC(=O)CN1C(=O)S/C(=C/c2ccc3c(c2)n(C)c(=O)n3C)C1=O | -2 | 8 | -6 | -6 | -21
COC(=O)C1=C(C)N(Cc2ccc(C(F)(F)F)cc2)C(=NCc2ccccc2)NC1c1cccc(Cl)c1 (centres undefined) | -7 | . | . | . | .
COC(=O)c1cc(S(=O)(=O)NCC2CCN(C(=O)C(=O)c3cccs3)CC2)cs1 | -3 | . | . | . | .
CCSc1ncc(/C=N/Nc2ccccc2)n1C | -4 | 12 | -13 | -28 | -23
COc1ccc(-n2c(CSc3ccc(Cl)cc3)n[nH]c2=S)cc1 | -9 | . | . | . | .
CC1=C[C@@H]2[C@H]3C(=O)N(Cc4ccccc4)C(=O)[C@H]3[C@@H]1[C@@H]1O[C@@]3(C(=O)N(C)c4ccccc43)C3=C(CCCC3=O)N21 | -6 | . | . | . | .
COC(=O)Cc1nnn2c1[C@@H](C)[C@@H](c1ccccc1Br)OC[C@H](C)C2 | -1 | . | . | . | .
COc1ccc(NC(=O)/C(Cl)=C(/Cl)S(=O)(=O)Cc2ccc(C)cc2)cn1 | . | . | 24* | . | .
COCCN1C(=O)/C(=C/c2ccc(N3CCCC3)cc2)SC1=S | -2 | 13 | 1 | 42* | 50*
O=[N+]([O-])c1cc(-c2ncccn2)cs1 | -3 | 51* | -9 | -1 | 4
O=C(CN1C(=O)/C(=C\c2ccccc2Cl)Oc2ccccc21)NCc1cccnc1 | -1 | 72* | -20 | -24 | -16
